Mdm2 MdmX PPI: inhibitors of human Mdm2/MdmX interaction; O15151+Q00987; actives 3% (n = 330,000); inhibition, % at 8 µM; SaOS-2 split-luciferase Mdm2/MdmX complementation, luminescence;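 active = inhibition of at least 50% at 8 µM in the primary screen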
Target sequence (O15151 whole entry, looked up): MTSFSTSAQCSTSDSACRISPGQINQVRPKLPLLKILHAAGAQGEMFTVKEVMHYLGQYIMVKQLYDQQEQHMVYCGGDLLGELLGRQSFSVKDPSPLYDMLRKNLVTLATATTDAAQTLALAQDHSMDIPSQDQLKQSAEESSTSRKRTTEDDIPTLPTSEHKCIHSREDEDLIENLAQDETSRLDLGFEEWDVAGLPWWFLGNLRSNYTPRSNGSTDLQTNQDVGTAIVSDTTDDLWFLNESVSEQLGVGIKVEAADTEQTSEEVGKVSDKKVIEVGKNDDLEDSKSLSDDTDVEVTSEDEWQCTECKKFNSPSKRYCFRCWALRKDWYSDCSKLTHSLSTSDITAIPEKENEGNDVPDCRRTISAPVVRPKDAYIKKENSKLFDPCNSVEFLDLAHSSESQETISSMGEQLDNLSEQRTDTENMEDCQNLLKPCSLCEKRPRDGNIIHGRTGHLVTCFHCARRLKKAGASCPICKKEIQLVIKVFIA
Target sequence (Q00987 whole entry, looked up): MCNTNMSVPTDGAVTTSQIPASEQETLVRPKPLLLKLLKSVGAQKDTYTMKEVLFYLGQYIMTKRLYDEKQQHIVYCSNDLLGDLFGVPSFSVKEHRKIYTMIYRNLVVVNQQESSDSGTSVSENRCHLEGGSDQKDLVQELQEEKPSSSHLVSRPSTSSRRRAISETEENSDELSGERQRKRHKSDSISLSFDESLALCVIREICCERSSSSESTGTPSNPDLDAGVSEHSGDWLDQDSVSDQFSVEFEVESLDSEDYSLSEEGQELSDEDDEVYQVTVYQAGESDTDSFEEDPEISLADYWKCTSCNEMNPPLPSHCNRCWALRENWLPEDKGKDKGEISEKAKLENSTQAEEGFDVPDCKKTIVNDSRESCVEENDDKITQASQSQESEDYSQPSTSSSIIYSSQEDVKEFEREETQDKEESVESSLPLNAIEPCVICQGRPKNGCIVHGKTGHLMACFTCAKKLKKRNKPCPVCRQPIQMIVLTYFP
SKKanGAS inh: inhibitors of SKKanGAS S. pyogenes growth in kanamycin (SK-promoter or general growth effect) | BacTiter-Glo, 6 h | inhibition, % at 7.5 µM | actives 1.3% (n = 300,000);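 active = mean replicate score, as percent of positive control median, at least 50; inconclusive = mean below 50 but one replicate at or above 50; inactive = mean and every replicate below 50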;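 note: strain carries kanamycin resistance gene driven by streptokinase promoter and grows in 40 µg/ml kanamycin; loss of luminescence reflects streptokinase promoter inhibition or plain growth inhibition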
Calb FLC: C. albicans growth modulation with fluconazole; C. albicans CaCi-2 (fluconazole-resistant clinical isolate) + fluconazole, Alamar Blue growth, 48 h; growth inhibition, % (concentration not given with the values); actives 0.57% (n = 300,000); AID 1979;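 active = growth inhibition above about 58% in most replicates, limit read from the data, passing the limit was not always enough; inconclusive = exactly half the replicates above a set limit; inactive = most replicates below a set limit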;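 note: all wells also contain fluconazole at 8 µg/ml as a sub-toxic cotreatment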
Beta cell apopt: blocks beta cell apoptosis; INS-1E cytokine-induced death, ATP luminescence, 48 h; percent of positive-control rescue, neutral wells zero; protection from apoptosis, % (test concentration not listed); actives 0.8% (n = 300,000); AID 435005;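 active = Every replicate reaches about 75%, or at least half do and their mean reaches it too, limit read from the data; inconclusive = At least half of replicates reach the limit but their mean does not; inactive = Under half of replicates reach the limit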;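 note: higher means more ATP so stronger rescue from cytokine killing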
CSC inhib: blocks cancer stem cells; actives 1.1% (n = 300,000); cancer stem cell-like cells viability, luminescence; AID 2717; inhibition, % at 7.5 µM; in the data active = inhibition above about 75%; inconclusive = no clear call, values can overlap the other calls; tested in HMLE shEcad cells
T cruzi repl: T. cruzi replication inhibition; T. cruzi beta-gal in NIH3T3, luminescence, 90 h; inhibition, % (test concentration not listed); actives 1.4% (n = 300,000);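 active = mean inhibition across valid replicates above about 55%, limit read from the data; inconclusive = mean below that limit but half or more replicates reach it; inactive = mean below it, under half of replicates reach it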;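 note: signal also drops with host cell toxicity which is not excluded here; higher percent means less beta-gal luminescence so fewer parasites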
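Incubation – ≥90 h infection period, 3 h prior cell attachment · System – NIH/3T3 fibroblasts plus reporter T. cruzi · Doses – compound pinned at 50 nL/well, DMSO · Read-out basis – percent inhibition of parasite-derived β-gal signal · Signal – luminescent β-galactosidase signal after 60 min lysis · Also added – 5000 T. cruzi trypomastigotes/well · Medium – Low-serum DMEM with 2% FBS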
Each line names hits and unclear results; the compound was inactive in the other large screens. The list is not random: actives were taken first. Their share in the collection is about 5.7%.

CC(=O)Oc1ccc(/C=C2/SC(=S)N(Cc3ccccc3)C2=O)cc1	none
COc1ccc(S(=O)(=O)n2cccc2)cc1OC	none
COc1ccc(C(=O)/C=C/C(=O)N(CC(=O)NC2CCCCC2)Cc2ccc(F)cc2)c(O)c1	T cruzi repl 58.8 (no result: Mdm2 MdmX PPI, Beta cell apopt, CSC inhib)
Nc1c(N(CCC2=CCCCC2)C(=O)CCCOc2ccccc2)c(=O)[nH]c(=O)n1Cc1ccccc1	none
c1ccc(CN2CCN(Cc3c[nH]c4ccccc34)CC2)cc1	Beta cell apopt 87, T cruzi repl 60
C/C(=N\Nc1nc(N2CCOCC2)nc(N2CCOCC2)n1)c1cccs1	Calb FLC inconclusive
CCOc1ccc(N(CC(=O)NC2CCCCC2)S(=O)(=O)c2ccccc2)cc1	none
O=C(c1ccc2c(c1)OCO2)N1CCC2(CC1)Oc1ccc(F)cc1C(=O)C21CC(c2ccccc2)=NO1 (stereo unspecified)	Calb FLC 77
COc1ccc(N(CC(=O)NCCSCc2ccccc2C)S(=O)(=O)c2ccccc2)cc1	none (no result: Beta cell apopt)
CCc1nc2nc(C)c(NS(=O)(=O)c3ccc(C4CCCCC4)cc3)c(=O)n2[nH]1	none (no result: CSC inhib)
CCCNC(=O)c1c(N)n(-c2cccc(OC)c2)c2nc3ccccc3nc12	Calb FLC inconclusive, Beta cell apopt 104
CCC(C)Sc1cccc(-c2nc3ccc(C)cn3c2NCc2ccccc2)c1 (stereo unspecified)	SKKanGAS inh 66.7, Beta cell apopt inconclusive, CSC inhib 124.5
Cc1ccc(S(=O)(=O)CC(=O)N(CCCN2CCOCC2)c2nc3c(F)cccc3s2)cc1	none
COc1ccc(C(=O)NCC(=O)OCCCOC(=O)CNC(=O)c2ccc(OC)c(OC)c2)cc1OC	SKKanGAS inh 50 (no result: Beta cell apopt)
c1ccc(CCc2ccncc2)cc1	T cruzi repl 55.8
COc1cc(CNCc2cccc3ccccc23)cc(OC)c1	none
CC(O)[C@H]1CNCCN1CCc1cccc(F)c1 (stereo partly specified)	none
CN(CC(=O)N(C)CC(=O)Nc1c(Cl)cccc1Cl)Cc1ccc(Br)s1	none (no result: SKKanGAS inh, Calb FLC, CSC inhib, T cruzi repl)
CCCc1ccc(OCC(O)CN2CCCC2)cc1 (stereo unspecified)	none
c1ccc(N2N=C(c3cccs3)CC2c2ccco2)cc1 (stereo unspecified)	SKKanGAS inh 65
CSc1ccc(CN2CCCC(CNC(=O)c3ccc(F)cc3)C2)cc1 (stereo unspecified)	T cruzi repl 62.9
COc1ccc(NC(=O)c2ccc(NC(=O)CN3CCC(C(N)=O)CC3)cc2)cc1	none (no result: SKKanGAS inh, Calb FLC, T cruzi repl)
CCc1ccc(CNc2ccc3c(c2)ncn3C(C)(C)C)cc1	SKKanGAS inh 56.9
CCC(=C(c1ccc(OC)cc1)c1ccc(OC)cc1)c1cn(CC(O)CN2CCN(C)CC2)c2ccccc12 (stereo unspecified)	CSC inhib 107.0 (no result: Mdm2 MdmX PPI, SKKanGAS inh, Calb FLC, T cruzi repl)
CCCCn1c(=S)[nH]c2ccc(N3CCOCC3)cc2c1=O	none (no result: Beta cell apopt, CSC inhib)
Cc1ccc(OCC(=O)Nc2ccc(S(=O)(=O)N(C)C3CCN(C)CC3)cc2)c(C)c1	T cruzi repl 61.3
Cc1cc(NCc2ccccn2)n2ncc(-c3ccccc3)c2n1	SKKanGAS inh 65.8
CCCCCCCCCCC(=O)NNC(=O)c1c(O)c2ccccc2n(CC)c1=O	SKKanGAS inh 100.8
O=C(NCc1ccco1)c1ccc2c(c1)OCCO2	none
O=C(Nc1ncccn1)c1cc([N+](=O)[O-])cc([N+](=O)[O-])c1	T cruzi repl inconclusive
NNC(=O)CSc1cccc2cccnc12	none
N#C/C(=C(/O)c1cc2ccccc2o1)c1nc2ccccc2s1	SKKanGAS inh 61, CSC inhib 108
Cc1cccc(C)c1N(CC(=O)N1CCCC1)S(C)(=O)=O	none
Cc1cccc(C(=O)OCC(=O)N(CC(C)C)c2c(N)n(Cc3ccccc3)c(=O)[nH]c2=O)c1C	none (no result: SKKanGAS inh, Calb FLC, Beta cell apopt, CSC inhib, T cruzi repl)
O=C(O)c1ccc(NC(=S)NC(=O)c2cccc(COc3ccccc3)c2)cc1	SKKanGAS inh 58 (no result: CSC inhib)
O=C(Cn1c2[n+](c3ccc(C(F)(F)F)cc31)CCCCC2)c1ccc2c(c1)OCCO2	T cruzi repl 68 (no result: SKKanGAS inh, Calb FLC)
CC(=O)c1ccc(N2CCN(c3ccccc3O)CC2)c([N+](=O)[O-])c1	none
COc1cc(C2c3[nH]c4ccccc4c3C[C@H]3C(=O)N(C4CC4)CC(=O)N23)ccc1OC(C)C (stereo partly specified)	none
Cc1ccc(Cl)cc1N1CCN(C(=O)c2ccc(CN3CCOCC3)cc2)CC1	T cruzi repl 56
Cc1ccc2[nH]c(=O)c(C(c3nnnn3C(C)(C)C)N(Cc3ccco3)CC3CCCO3)cc2c1 (stereo unspecified)	T cruzi repl 60

From PubChem BioAssay
